Measured values from ChEMBL document CHEMBL3044834, “Novel protoporphyrinogen oxidase inhibitors: 3H-pyrazolo[3,4-d][1,2,3]triazin-4-one derivatives” (J Agric Food Chem, 2008).

Legend:
Format in all cases: functional
[1] = system: Digitaria sanguinalis; assay: Herbicidal activity against Digitaria sanguinalis (hairy crabgrass) assessed as inhibition of fresh weed plant weight at 1500 g/ha using pre-emergence treatment protocol
[2] = system: Amaranthus retroflexus; assay: Herbicidal activity against Amaranthus retroflexus assessed as inhibition of fresh weed plant weight at 1500 g/ha using post-emergence treatment protocol
Outline: (§1)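 Test compounds made up as emulsions by dissolving in 100 µL N,N-dimethylformamide, then adding a little Tween 20 and water. For post-emergence, weed seedlings at one leaf and one stem were sprayed at the same rates as the pre-emergence test. Fresh weight was recorded 15 days after treatment and expressed as percent inhibition versus controls. All treatments were run in triplicate.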

[3] = system: Amaranthus retroflexus; assay: Herbicidal activity against Amaranthus retroflexus assessed as inhibition of fresh weed plant weight at 1500 g/ha using pre-emergence treatment protocol
[4] = system: Digitaria sanguinalis; assay: Herbicidal activity against Digitaria sanguinalis (hairy crabgrass) assessed as inhibition of fresh weed plant weight at 1500 g/ha using post-emergence treatment protocol; outline: as §1
[5] = system: Brassica rapa subsp. oleifera; assay: Herbicidal activity against Brassica rapa subsp. oleifera assessed as inhibition of fresh weed plant weight at 1500 g/ha using post-emergence treatment protocol; outline: as §1
[6] = system: Brassica rapa subsp. oleifera; assay: Herbicidal activity against Brassica rapa subsp. oleifera assessed as inhibition of fresh weed plant weight at 1500 g/ha using pre-emergence treatment protocol
[7] = system: Echinochloa crus-galli; assay: Herbicidal activity against Echinochloa crus-galli (barnyard grass) assessed as inhibition of fresh weed plant weight at 1500 g/ha using pre-emergence treatment protocol
[8] = system: Echinochloa crus-galli; assay: Herbicidal activity against Echinochloa crus-galli (barnyard grass) assessed as inhibition of fresh weed plant weight at 1500 g/ha using post-emergence treatment protocol; outline: as §1

Structure (SMILES) | inhibition at 1500 g/ha [1] | inhibition at 1500 g/ha [2] | inhibition at 1500 g/ha [3] | inhibition at 1500 g/ha [4] | inhibition at 1500 g/ha [5] | inhibition at 1500 g/ha [6] | inhibition at 1500 g/ha [7] | inhibition at 1500 g/ha [8]
CCOc1cc(-n2nnc3c(cnn3C)c2=O)c(F)cc1Cl | 0% | 70.6% | 0% | 0% | 21.5% | 29.8% | 12.4% | 20.2%
CCCCOc1cc(-n2nnc3c(cnn3C)c2=O)c(F)cc1Cl | 0% | 16.6% | 0% | 0% | 16.1% | 4.8% | 0% | 0%
CCCCCOc1cc(-n2nnc3c(cnn3C)c2=O)c(F)cc1Cl | 0% | 23.2% | 0% | 0% | 6.1% | 13.9% | 1.1% | 15.3%
Cn1ncc2c(=O)n(-c3cc(OC/C=C/Cl)c(Cl)cc3F)nnc21 | 1.4% | 14% | 0% | 0% | 2.9% | 0% | 9.7% | 11.1%
C=C(Cl)COc1cc(-n2nnc3c(cnn3C)c2=O)c(F)cc1Cl | 0% | 54.1% | 11% | 0% | 0% | 0% | 15.9% | 31.1%
Cn1ncc2c(=O)n(-c3cc(OCC#N)c(Cl)cc3F)nnc21 | 2.3% | 100% | 40.5% | 0% | 31.3% | 0% | 17.5% | 32.6%
COCCOCOc1cc(-n2nnc3c(cnn3C)c2=O)c(F)cc1Cl | 2.3% | 74.9% | 51.8% | 0% | 28% | 0% | 5.6% | 43.6%
C#CCOc1cc(-n2nnc3c(cnn3C)c2=O)c(F)cc1Cl | 0% | 0% | 0% | 19.6% | 9.2% | 12.7% | 0% | 20.8%
C=CCOc1cc(-n2nnc3c(cnn3C)c2=O)c(F)cc1Cl | 0% | 0% | 10.6% | 17.9% | 1.2% | 7.4% | 11% | 28%
CCOC(=O)Oc1cc(-n2nnc3c(cnn3C)c2=O)c(F)cc1Cl | 0% | 7.7% | 0% | 0% | 0% | 0% | 19.8% | 37.7%
C#CCOc1cc(-n2nnc3c(c(C(F)(F)F)nn3C)c2=O)c(F)cc1Cl | 6.7% | 5.5% | 15.5% | 0% | 32.7% | 21.6% | 0% | 2.4%
C#CCOc1cc(-n2nnc3c(c(C)nn3C)c2=O)c(F)cc1Cl | 38.3% | 0% | 0% | 0% | 0% | 9.5% | 0% | 0%
C=CCOc1cc(-n2nnc3c(c(C)nn3C)c2=O)c(F)cc1Cl | 0% | 14.7% | 0% | 16.6% | 7.5% | 7.8% | 17.2% | 21%
C=CCN1C(=O)COc2cc(F)c(-n3nnc4c(cnn4C)c3=O)cc21 | 0% | 20.3% | 30.6% | 27% | 20.9% | 17.5% | 24.4% | 9.1%
C#CCN1C(=O)COc2cc(F)c(-n3nnc4c(c(C(F)(F)F)nn4C)c3=O)cc21 | 8.3% | 0% | 0% | 0% | 20.8% | 0% | 3% | 8.2%
C=CCN1C(=O)COc2cc(F)c(-n3nnc4c(c(C(F)(F)F)nn4C)c3=O)cc21 | 0% | 0% | 1.2% | 0% | 12% | 0% | 0% | 13.6%
C#CCN1C(=O)COc2cc(F)c(-n3nnc4c(c(C)nn4C)c3=O)cc21 | 57% | 0% | 30% | 0% | 0% | 44.4% | 15.8% | 0%
C=CCN1C(=O)COc2cc(F)c(-n3nnc4c(c(C)nn4C)c3=O)cc21 | 47.7% | 0% | 50% | 0% | 0% | 34.6% | 22.3% | 0%
Cn1ncc2c(=O)n(-c3cc(O)c(Cl)cc3F)nnc21 | 0% | 25.1% | 23.7% | 9.2% | 27.9% | 0% | 3.5% | 13.2%
COc1cc(-n2nnc3c(cnn3C)c2=O)c(F)cc1Cl | 0% | 37.5% | 40.5% | 20.6% | 28.3% | 0% | 11.3% | 1%
